Reference: ChEMBL document CHEMBL5236609, “Optimization of 1,2,4-Triazole-3-thiones toward Broad-Spectrum Metallo-β-lactamase Inhibitors Showing Potent Synergistic Activity on VIM- and NDM-1-Producing Clinical Isolates” (J Med Chem, 2022)

Key:
[1] = Inhibition of bacterial VIM-1 (unknown origin) expressed in Escherichia coli EXPRESS BL21(DE3) assessed as inhibition constant by measuring rate of substrate hydrolysis by UV-visible spectrophotometry; parameters: species or system Bacteria
In short: (§1)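 Reporter-substrate assay with purified MBL (1–70 nM final) in 50 mM HEPES pH 7.5 at 30 °C. […] Inhibitor 0.5–1000 μM final. Ki derived from the v0/vi vs [I] slope assuming competitive inhibition, or from a Dixon plot. Ki given when inhibition >70%, otherwise % inhibition at 100 μM. Triplicate.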

[2] = Inhibition of bacterial VIM-2 (unknown origin) expressed in Escherichia coli EXPRESS BL21(DE3) assessed as inhibition constant by measuring rate of substrate hydrolysis by UV-visible spectrophotometry; parameters: species or system Bacteria; in short: as §1
[3] = Inhibition of bacterial VIM-4 (unknown origin) expressed in Escherichia coli EXPRESS BL21(DE3) assessed as inhibition constant by measuring rate of substrate hydrolysis by UV-visible spectrophotometry; parameters: species or system Bacteria; in short: as §1
[4] = system: Bacteria; test: Inhibition of bacterial NDM-1 (unknown origin) expressed in Escherichia coli EXPRESS BL21(DE3) assessed as inhibition constant by measuring rate of substrate hydrolysis at 100 uM by UV-visible spectrophotometry relative to control; in short: as §1
[5] = system: Bacteria; test: Inhibition of bacterial IMP-1 (unknown origin) expressed in Escherichia coli EXPRESS BL21(DE3) assessed as inhibition constant by measuring rate of substrate hydrolysis at 100 uM by UV-visible spectrophotometry relative to control; in short: as §1
[6] = system: Klebsiella pneumoniae; test: Antimicrobial activity against blaVIM-1-producing multidrug-resistant Klebsiella pneumoniae K47-25 clinical isolate assessed as meropenem MIC at 32 ug/ml by broth microdilution method (reference value: […] ug/ml); type: functional; details: dose 32 µg/ml
In short: (§2)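 Inoculum was 5×10^4 CFU/well. Each inhibitor was present at a fixed 32 μg/mL, and MICs were also taken without inhibitor.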

[7] = system: Klebsiella pneumoniae; test: Antimicrobial activity against blaVIM-4-producing multidrug-resistant Klebsiella pneumoniae VA-416/02 clinical isolate assessed as meropenem MIC at 32 ug/ml by broth microdilution method (reference value: […] ug/ml); type: functional; details: dose 32 µg/ml; in short: as §2
[8] = system: Pseudomonas aeruginosa; test: Antimicrobial activity against blaVIM-2-producing multidrug-resistant Pseudomonas aeruginosa VA-182/00 clinical isolate assessed as meropenem MIC at 32 ug/ml by broth microdilution method (reference value: 128 ug/ml); type: functional; details: dose 32 µg/ml; in short: as §2
[9] = system: Escherichia coli; test: Antimicrobial activity against blaNDM-1-producing multidrug-resistant Escherichia coli SI-004 clinical isolate assessed as meropenem MIC at 32 ug/ml by broth microdilution method (reference value: 64 ug/ml)
[10] = Inhibition of bacterial NDM-1 (unknown origin) expressed in Escherichia coli EXPRESS BL21(DE3) assessed as inhibition constant by measuring rate of substrate hydrolysis by UV-visible spectrophotometry; parameters: species or system Bacteria; in short: as §1
[11] = Cytotoxicity against human HeLa cells assessed as LDH release incubated for 24 hrs by membrane integrity assay; type: toxicity, cell-based
In short: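 HeLa cells (20,000/well) exposed to compound up to 250 μM for 24 h at 37 °C, 5% CO2 in DMEM with 10% FBS, 4.5 mg/mL glucose and 2 mM L-glutamine. LDH release expressed as % of Triton X-100 maximum lysis; IC50 is the concentration giving 50% cytotoxicity.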

[12] = system: Bacteria; test: Inhibition of bacterial VIM-1 (unknown origin) expressed in Escherichia coli EXPRESS BL21(DE3) assessed as inhibition constant by measuring rate of substrate hydrolysis at 100 uM by UV-visible spectrophotometry relative to control; in short: as §1
[13] = system: Bacteria; test: Inhibition of bacterial VIM-2 (unknown origin) expressed in Escherichia coli EXPRESS BL21(DE3) assessed as inhibition constant by measuring rate of substrate hydrolysis at 100 uM by UV-visible spectrophotometry relative to control; in short: as §1
[14] = system: Bacteria; test: Inhibition of bacterial VIM-4 (unknown origin) expressed in Escherichia coli EXPRESS BL21(DE3) assessed as inhibition constant by measuring rate of substrate hydrolysis at 100 uM by UV-visible spectrophotometry relative to control; in short: as §1
[15] = Metabolic stability in CD-1 mouse microsomes assessed as compound remaining after 40 mins LC-MS/MS analysis; type: ADME, Microsome; details: read-out: Activity
In short: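 Mouse liver microsomes, mixed gender, at 37 °C for 40 min; propranolol control. Reports t1/2, intrinsic clearance and % intact compound remaining at 40 min.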

[16] = Inhibition of bacterial IMP-1 (unknown origin) expressed in Escherichia coli EXPRESS BL21(DE3) assessed as inhibition constant by measuring rate of substrate hydrolysis by UV-visible spectrophotometry; parameters: species or system Bacteria; in short: as §1

inhibition [4]	inhibition [5]	inhibition [12]	inhibition [13]	inhibition [14]	remaining at 40 min [15]	Compound	Ki [1]	Ki [2]	Ki [3]	MIC [6]	MIC [7]	MIC [8]	MIC [9]	Ki [10]	CC50 at 24 h [11]	Ki [16]
< 30%	< 30%	60%	58%	–	–	O=C(O)[C@H](CCCn1c(-c2ccccc2)n[nH]c1=S)NCc1cncs1	–	–	3.4 µM	–	–	–	–	–	–	–
37%	34%	–	53%	–	–	O=C(O)[C@H](CCCn1c(-c2ccccc2)n[nH]c1=S)N(Cc1cn[nH]c1)Cc1c[nH]cn1	4.6 µM	–	2 µM	–	–	–	–	–	–	–
< 30%	< 30%	–	36%	< 30%	–	Cc1ccc(C(C)N[C@@H](CCCn2c(-c3ccccc3)n[nH]c2=S)C(=O)O)cc1 (some centres not stated)	10.8 µM	–	–	–	–	–	–	–	–	–
42%	< 30%	–	53%	–	–	CC(C)(C)OC(=O)NCCCCn1c(-c2ccccc2)n[nH]c1=S	0.75 µM	–	3.1 µM	–	–	–	–	–	–	–
< 30%	47%	55%	< 30%	43%	–	O=C(O)[C@H](CCCn1c(-c2ccccc2)n[nH]c1=S)NCc1cscn1	–	–	–	–	–	–	–	–	–	–
–	–	–	–	–	31%	CC(C)NCC(O)COc1cccc2ccccc12 (configuration not stated) [PROPRANOLOL]	–	–	–	–	–	–	–	–	–	–
–	34%	< 30%	44%	< 30%	–	O=C(O)[C@H](CCCn1c(-c2ccccc2)n[nH]c1=S)NCc1ccccn1	–	–	–	–	–	–	–	2 µM	–	–
–	–	–	–	–	–	O=C(O)[C@H](CCCn1c(Cc2ccc3ccccc3c2)n[nH]c1=S)N(Cc1c[nH]cn1)Cc1c[nH]cn1	0.08 µM	0.27 µM	0.19 µM	0.03 mg/L	0.06 mg/L	8 mg/L	0.06 mg/L	0.03 µM	–	11.2 µM
< 30%	< 30%	48%	47%	< 30%	–	O=C(O)[C@H](CCCn1c(-c2ccccc2)n[nH]c1=S)NCc1cccnc1	–	–	–	–	–	–	–	–	–	–

Compound	inhibition [4]	inhibition [5]	inhibition [12]	inhibition [13]	inhibition [14]	remaining at 40 min [15]	Ki [1]	Ki [2]	Ki [3]	MIC [6]	MIC [7]	MIC [8]	MIC [9]	Ki [10]	CC50 at 24 h [11]	Ki [16]
COc1cccc(CN(Cc2cccc(OC)c2OC)[C@@H](CCCn2c(-c3ccccc3)n[nH]c2=S)C(=O)O)c1OC	43%	< 30%	–	–	–	–	2 µM	0.76 µM	0.36 µM	2 mg/L	4 mg/L	128 mg/L	64 mg/L	–	–	–
Cc1[nH]cnc1CN(Cc1nc[nH]c1C)[C@@H](CCCn1c(-c2ccccc2)n[nH]c1=S)C(=O)O	–	57%	–	–	–	–	0.31 µM	0.22 µM	0.35 µM	0.03 mg/L	0.03 mg/L	16 mg/L	2 mg/L	0.023 µM	141 µM	–
O=C(O)[C@H](CCCn1c(-c2ccccc2)n[nH]c1=S)N(Cc1ccccn1)Cc1c[nH]cn1	–	< 30%	–	–	–	–	0.95 µM	0.64 µM	0.56 µM	0.06 mg/L	0.03 mg/L	8 mg/L	0.06 mg/L	0.38 µM	175 µM	–
Cn1cncc1CN(Cc1c[nH]cn1)[C@@H](CCCn1c(-c2ccccc2)n[nH]c1=S)C(=O)O	66%	50%	–	–	–	–	4.4 µM	3.2 µM	3.8 µM	2 mg/L	4 mg/L	128 mg/L	32 mg/L	–	–	–
O=C(O)[C@H](CCCn1c(-c2ccccc2)n[nH]c1=S)N(Cc1ccccc1)Cc1c[nH]cn1	60%	45%	–	–	–	–	4.1 µM	2.1 µM	1 µM	2 mg/L	2 mg/L	128 mg/L	32 mg/L	–	–	–
